# Experimental data: ChEMBL document CHEMBL1122094, “Novel orally active inhibitors of passive cutaneous anaphylaxis in rats: N-[2-(4-pyridinyl)-4-pyrimidinyl]ureas and dialkyl [[[2-(4-pyridinyl)-4-pyrimidinyl]amino]methylene]malonates” (1982)
# How the values were obtained:
# Rattus norvegicus [1] = organism: Rattus norvegicus; assay: Antiallergic potency against IgE-mediated passive cutaneous anaphylaxis (PCA) in rats; type: functional
# Procedure, shortened: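 Multiple-dose oral tests were run alongside aminophylline in female Sprague–Dawley rats (90–125 g). Bluing diameters were recorded 30 min after challenge, and activity was taken as the rightward shift of the antibody dose-response curve.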
# Rattus norvegicus [2] = organism: Rattus norvegicus; assay: Antiallergic activity against IgE-mediated passive cutaneous anaphylaxis (PCA) in rats; type: functional
# Procedure, shortened: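 Female Sprague–Dawley rats (90–125 g), fasted overnight, were sensitized with id injections of graded concentrations of IgE against egg albumin. Compound was given orally at 100 mg (base)/kg in 0.5% gum tragacanth to 4 rats, 1 h before challenge. Skin bluing diameters were read 30 min later, and the shift of the antibody dose-response curve to the right was expressed in multiples of antibody concentration.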
SMILES,Potency (Rattus norvegicus [1]),PCA shift (Rattus norvegicus [2])
CCNC(=O)Nc1ccnc(-c2cccnc2)n1,4.8,>10
CC(=O)C(=CNc1ccnc(-c2ccncc2)n1)C(C)=O,–,5.6
COC(=O)C(/C=N/c1ccnc(-c2cccnc2)n1)=C(\O)OC,2.9,>10
CCO/C(O)=C(\C=N\c1ccnc(-c2ccncc2)n1)C(C)=O,–,2.9
CCOC(=O)C(/C=N/c1ccnc(-c2cccnc2)n1)=C(\O)OCC,0.8,>10
CN(C(=O)NC(C)(C)C)c1ccnc(-c2ccncc2)n1,–,4
CC(C)(C)C(=O)Nc1ccnc(-c2ccncc2)n1,–,4.2
CC(C)CC(=O)Nc1ccnc(-c2ccncc2)n1,–,5
CCCCNC(=O)Nc1ccnc(-c2ccncc2)n1,2.4,>10
CC1(C)OC(=O)C(/C=N/c2ccnc(-c3ccncc3)n2)=C(O)O1,–,2.2
CN(C)c1ccnc(-c2ccncc2)n1,–,1.5
Cc1cc(O)nc(-c2ccncc2)n1,–,2.8
Cc1cnc(-c2ccncc2)nc1NC(=O)NC(C)(C)C,–,3.5
Nc1ccnc(-c2cc[n+]([O-])cc2)n1,–,3.8
CCNc1ccnc(-c2ccncc2)n1,–,8.4
NC(=O)Nc1ccnc(-c2ccncc2)n1,–,4.8
CCCCOC(=O)Nc1ccnc(-c2ccncc2)n1,–,3
Nc1ccnc(-c2cccnc2)n1,–,4.2
CCCNC(=O)Nc1ccnc(-c2ccncc2)n1,–,>10
CC(C)(C)NC(=O)Nc1ccnc(-c2ccccn2)n1,–,4.5

SMILES,Potency (Rattus norvegicus [1]),PCA shift (Rattus norvegicus [2])
CC(=O)Nc1ccnc(-c2ccncc2)n1,–,1.7
CC(C)(C)NC(=O)Nc1ccnc(-c2cccnc2)n1,–,5.8
CCO/C(O)=C(C#N)\C=N\c1ccnc(-c2ccncc2)n1,–,9.4
CC(C)NC(=O)Nc1ccnc(-c2ccncc2)n1,2.4,>10
CC(C)(C)CC(=O)Nc1ccnc(-c2ccncc2)n1,–,2.2
CCO/C(O)=C(C#N)\C(C)=N\c1ccnc(-c2ccncc2)n1,–,5
CCCCNc1ccnc(-c2ccncc2)n1,–,7.6
CCNC(=O)Nc1ccnc(-c2ccncc2)n1,7,>10
CCCCNC(=O)Nc1ccnc(-c2cccnc2)n1,–,8.5
CCN(CC)C(=O)Nc1ccnc(-c2ccncc2)n1,–,8.9
CC(C)C(=O)Nc1ccnc(-c2ccncc2)n1,–,2.3
CC(C)NC(=O)Nc1ccnc(-c2cccnc2)n1,1.6,>10
CC(C)(C)NC(=O)Nc1ccnc(-c2cc[n+]([O-])cc2)n1,–,1.5
CC(C)(C)NC(=O)Nc1ccnc(-c2ccncc2)n1,3.9,>10
Nc1ccnc(-c2ccccn2)n1,–,2.5
CC(C)(C)Nc1ccnc(-c2ccncc2)n1,–,1.5
CC(C)(C)OC(=O)Nc1ccnc(-c2ccncc2)n1,–,1.6
CCN(CC)c1cc(C)nc(-c2ccncc2)n1.Cl.Cl,–,2.2
Cc1cc(N(C)C)nc(-c2ccncc2)n1.Cl.Cl,–,5
CCCCN(C(=O)NC(C)C)c1ccnc(-c2ccncc2)n1.CS(=O)(=O)O.CS(=O)(=O)O,–,4.2

SMILES,Potency (Rattus norvegicus [1]),PCA shift (Rattus norvegicus [2])
CCC(CC)NC(=O)Nc1ccnc(-c2ccncc2)n1.CS(=O)(=O)O.CS(=O)(=O)O,–,6.4
CS(=O)(=O)O.CS(=O)(=O)O.Cc1cc(NN)nc(-c2ccncc2)n1,–,2
CC(C)NC(=O)Nc1ccnc(-c2cc[n+]([O-])cc2)n1.CS(=O)(=O)O.CS(=O)(=O)O,1.8,5.4
CCOC(=O)C(/C=N/c1ccnc(-c2ccccn2)n1)=C(\O)OCC.CS(=O)(=O)O,–,4.1
Cc1cc(N(CCO)CCO)nc(-c2ccncc2)n1,–,6.3
CNC(=O)Nc1ccnc(-c2ccncc2)n1,3.8,>10
CC(C)(CO)NC(=O)Nc1ccnc(-c2ccncc2)n1,1,>10
Nc1ccnc(-c2ccncc2)n1,–,8.6
CCOC(=O)C(/C=N/c1cc(C)nc(-c2ccncc2)n1)=C(/O)OCC,–,7.8
CCCCCC(=O)Nc1ccnc(-c2ccncc2)n1,–,7
CC(C)(C)CNC(=O)Nc1ccnc(-c2ccncc2)n1,–,2.2
CNc1ccnc(-c2ccncc2)n1,–,7.4
CCOC(=O)C(/C=N/c1ccnc(-c2ccncc2)n1)=C(\O)OCC,2.4,>10
CNc1cc(C)nc(-c2ccncc2)n1,–,4.9
Cc1cc(Cl)nc(-c2ccncc2)n1,–,1.4
COC(=O)C(/C=N/c1ccnc(-c2ccncc2)n1)=C(\O)OC,5.8,>10
CC(C)Nc1ccnc(-c2ccncc2)n1,–,9
Cc1cc(NC(=O)NC(C)(C)C)nc(-c2ccncc2)n1,–,3.2
CC(C)NC(=O)N(C)c1ccnc(-c2ccncc2)n1,–,>10
Cc1cc(N)nc(-c2ccncc2)n1,–,10.2
